Data reported in article PMC4804314 (Pharmacology Research & Perspectives, 2016).
Like-named read-outs stand apart in the source and are kept apart here. Marks after values point to notes of the source that are not given here.

Assays:
[1] = Physicochemical properties
[2] = Quantitative tissue distribution; format: in vivo, mouse (NMRI); conditions: for dose found in the carcasses: 24 h postdose
Outline: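 Male and female NMRI mice got i.v. [14C]-test compound, 2.5 mg/kg (n = 3/time), with tissues excised at 0.1, 0.5, 2, 8 and 24 h. Larger organs were homogenized and small tissues taken whole. Carcasses were included. Samples were dried at about 60°C for 12 h, combusted in a sample oxidizer and read by LSC.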

[3] = Metabolite profiling of mouse plasma, urine and feces by radio-HPLC; format: in vivo, mouse (NMRI); conditions: for dose excreted: NMRI, mouse
Outline: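 Mouse samples after i.v. [14C]-test compound, 2.5 mg/kg. Plasma at 0.1 and 0.25 h was extracted twice with ethanol. Fecal precipitates were sonicated with ethanol at 40°C/2 h, and unextracted residue was combusted. Extracts ran on isocratic radio-HPLC: acetonitrile/0.05 mol/L ammonium acetate pH 4 (19/80, v/v), RP8e column, 1 mL/min, UV 230 nm plus radiodetector. Excreted radioactivity was given as % dose.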

[4] = Excretion of total radioactivity in mouse; format: in vivo, mouse (NMRI)
Outline: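 Male and female NMRI mice got an i.v. bolus of [14C]-test compound, 2.5 mg/kg. Urine and feces were collected 0–8 h, 8–24 h, then every 24 h to 120 h. Urine from timed pooled samples (n = 3) was counted by LSC. Feces were homogenized in water with carboxymethylcellulose, and 1 g aliquots were dried at 60°C/12 h and combusted. Minced carcasses (0.5 g aliquots) and tail segments were combusted for residual radioactivity.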

[5] = Plasma pharmacokinetics in rabbit after i.v. infusion; format: in vivo, Chinchilla rabbit
Outline: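 Chinchilla rabbits received a 4-h infusion into the ear vein at 50, 150 or 450 mg/kg/d. Plasma was sampled before and at 2, 4, 4.25, 4.5, 5, 7 and 10 h after infusion start.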

[6] = system: sandwich‐cultured mouse (NMRI) hepatocytes; experiment: Hepatobiliary disposition in sandwich-cultured mouse hepatocytes; format: in vitro ADME; conditions: for BEI / CLbiliary / Intracellular concentration / Cellular accumulation Avg. / Total accumulation Avg.: 20 min; for Cellular accumulation Avg. / Total accumulation Avg.: mean ± SD of triplicate wells
[7] = system: sandwich‐cultured human hepatocytes; experiment: Hepatobiliary disposition in sandwich-cultured human hepatocytes; format: in vitro ADME
Outline: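 Sandwich-cultured human hepatocytes from three donor liver preparations, cultured 6 days. [14C]-test compound was applied at 10 and 250 μmol/L, with [3H]-taurocholate as transporter-function control and LDH release as cytotoxicity check. Radioactivity was read by LSC. Accumulation is mean ± SD of triplicate wells. BEI, CLbiliary, intracellular concentration and Cic/Cec were derived.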

[8] = system: human suspension hepatocytes; experiment: Uptake into human suspension hepatocytes; format: in vitro ADME
Outline: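 Cryopreserved human hepatocytes in suspension, transporter function verified by the supplier. Test compound was applied at 10 μmol/L, 250 μmol/L and 10 mmol/L for 1 to 30 or 90 min. Cells were separated from buffer by the oil-layer method, and drug in both compartments was quantified over time by LC/MS/MS. Nonspecific transporter inhibition used rifampicin 20 μmol/L, cyclosporine A 20 μmol/L and quinidine 100 μmol/L.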

[9] = system: sandwich‐cultured hepatocytes; experiment: Cytotoxicity test with lactate dehydrogenase; format: cell-based; conditions: 250 μmol/L, up to 24 h
[10] = NADPH-dependent metabolism by mouse liver microsomes; format: in vitro ADME; conditions: mice, 10 and 100 µM, up to 6 h
[11] = NADPH-dependent metabolism by monkey liver microsomes; format: in vitro ADME; conditions: monkeys, 10 and 100 µM, up to 6 h
human hepatocytes = experiment: Metabolism in cultured human hepatocytes; format: in vitro ADME; conditions: 1 and 10 µg/mL, up to 24 h
[12] = Biological stability of the radiolabel; format: in vivo, rat; conditions: rats, within 72 h after dosing
[13] = ref Becker et al. 2015, cited from earlier work
[14] = 10 μM, donor 1, 20 min, mean ± SD of triplicate wells
[15] = 10 μM, donor 2, 20 min, mean ± SD of triplicate wells
[16] = 10 μM, donor 3, 20 min, mean ± SD of triplicate wells
[17] = 10 μM, mean ± standard error of 3 donors, 20 min
[18] = 250 μM, donor 1, 20 min, mean ± SD of triplicate wells
[19] = 250 μM, donor 2, 20 min, mean ± SD of triplicate wells
[20] = 250 μM, donor 3, 20 min, mean ± SD of triplicate wells
[21] = 250 μM, mean ± standard error of 3 donors, 20 min
[22] = human, male, 0–144 h, n = 5, listed as [^14C]‐cilengitide

SMILES: CC(C)[C@H]1C(=O)N[C@@H](CCCN=C(N)N)C(=O)NCC(=O)N[C@@H](CC(=O)O)C(=O)N[C@H](Cc2ccccc2)C(=O)N1C [cilengitide, cyclo‐(Asp‐D‐Phe‐N‐MeVal‐Arg‐Gly)]
- solubility [1]: high
- partition coefficient Po/w ([1]; octanol–water): 0.0096
- dose found in the carcasses ([2]; female mice): 0.4 % of the dose
- dose found in the carcasses ([2]; male mice): 0.8 % of the dose
- concentrations in reproductive organs relative to plasma ([2]; mice, after 8 h): 6–14 times higher
- dose excreted ([3]; female, feces): 66.2%
- dose excreted ([3]; female, feces, iv, 2.5 mg/kg): 66%
- dose excreted ([3]; female, urine, iv, 2.5 mg/kg): 28%
- unchanged drug in feces (fecal/biliary secretion) ([3]; male mice): 87.2 % of the administered dose
- dose excreted ([3]; male, feces, iv, 2.5 mg/kg): 87%
- dose excreted ([3]; male, urine, iv, 2.5 mg/kg): 7%
- extent of renal excretion [4]: 10%
- level at 4 h ([5]; Chinchilla, rabbit, plasma, iv, 50 mg/kg): 34200 to 38500 ng/mL
- clearance in comparison to hbf ([5]; female rabbits): ~15%
- clearance ([5]; rabbit, in vivo): 8640 mL/day/kg
- half-life ([5]; rabbit, in vivo, 450 mg/kg, apparent half‐life, rabbit, 450 mg/kg dose group): ~1 h
- uptake into hepatocytes [6]: fairly robust
- BEI ([6]; 10 μmol/L): 29.3%
- CLbiliary ([6]; 10 μmol/L): 1010 mL/day/kg
- Intracellular concentration ([6]; 10 μmol/L): 4.13 µM
- Cellular accumulation Avg. ([6]; 10 μmol/L): 33.3 ± 1.4 pmol/mg
- Total accumulation Avg. ([6]; 10 μmol/L): 47.1 ± 1.7 pmol/mg
- BEI ([6]; 250 μmol/L): 43.3%
- CLbiliary ([6]; 250 μmol/L): 3950 mL/day/kg
- Intracellular concentration ([6]; 250 μmol/L): 219 µM
- Cellular accumulation Avg. ([6]; 250 μmol/L): 1768 ± 14 pmol/mg
- Total accumulation Avg. ([6]; 250 μmol/L): 3115 ± 32 pmol/mg
- biliary efflux (BEI) ([6]; 10 and 250 μmol/L): 30–40%
- intracellular concentration (Cic) ([6]; exposure 10 μmol/L): 4.13 µmol/L
- intracellular concentration (Cic) ([6]; exposure 250 μmol/L): 219 µmol/L
- biliary efflux (as determined by BEI and CLbil) [7]: negligible
- BEI ([7]; 10 μM, donor 1, 20 min): 2.42%
- CLbiliary ([7]; 10 μM, donor 1, 20 min): 7.2 mL/day/kg
- Intracellular concentration ([7]; 10 μM, donor 1, 20 min): 1.70 µM
- Cellular accumulation Avg. [7, 14]: 13.7 ± 1.8 pmol/mg
- Total accumulation Avg. [7, 14]: 14.0 ± 1.5 pmol/mg
- BEI ([7]; 10 μM, donor 2, 20 min): 2.30%
- CLbiliary ([7]; 10 μM, donor 2, 20 min): 5.8 mL/day/kg
- Intracellular concentration ([7]; 10 μM, donor 2, 20 min): 0.52 µM
- Cellular accumulation Avg. [7, 15]: 4.17 ± 0.33 pmol/mg
- Total accumulation Avg. [7, 15]: 4.27 ± 0.46 pmol/mg
- BEI ([7]; 10 μM, donor 3, 20 min): 16.6%
- CLbiliary ([7]; 10 μM, donor 3, 20 min): 18.7 mL/day/kg
- Intracellular concentration ([7]; 10 μM, donor 3, 20 min): 0.56 µM
- Cellular accumulation Avg. [7, 16]: 4.53 ± 0.38 pmol/mg
- Total accumulation Avg. [7, 16]: 5.44 ± 3.31 pmol/mg
- BEI [7, 17]: 7.12 ± 4.76%
- CLbiliary [7, 17]: 10 ± 4.3 mL/day/kg
- Cellular accumulation Avg. [7, 17]: 7.47 ± 3.12 pmol/mg
- Intracellular concentration [7, 17]: 0.926 ± 0.386 µM
- Total accumulation Avg. [7, 17]: 7.90 ± 3.07 pmol/mg
- BEI ([7]; 250 μM, donor 1, 20 min): 20.4%
- CLbiliary ([7]; 250 μM, donor 1, 20 min): 40.3 mL/day/kg
- Intracellular concentration ([7]; 250 μM, donor 1, 20 min): 22.7 µM
- Cellular accumulation Avg. [7, 18]: 183 ± 27 pmol/mg
- Total accumulation Avg. [7, 18]: 230 ± 28 pmol/mg
- BEI ([7]; 250 μM, donor 2, 20 min): 8.75%
- CLbiliary ([7]; 250 μM, donor 2, 20 min): 7.2 mL/day/kg
- Intracellular concentration ([7]; 250 μM, donor 2, 20 min): 10.4 µM
- Cellular accumulation Avg. [7, 19]: 84.0 ± 12.1 pmol/mg
- Total accumulation Avg. [7, 19]: 92.1 ± 5.7 pmol/mg
- BEI ([7]; 250 μM, donor 3, 20 min): 15.6%
- CLbiliary ([7]; 250 μM, donor 3, 20 min): 18.7 mL/day/kg
- Intracellular concentration ([7]; 250 μM, donor 3, 20 min): 15.2 µM
- Cellular accumulation Avg. [7, 20]: 122 ± 14 pmol/mg
- Total accumulation Avg. [7, 20]: 145 ± 5.9 pmol/mg
- BEI [7, 21]: 14.9 ± 3.4%
- CLbiliary [7, 21]: 21.6 ± 10 mL/day/kg
- Cellular accumulation Avg. [7, 21]: 130 ± 29 pmol/mg
- Intracellular concentration [7, 21]: 16.1 ± 3.6 µM
- Total accumulation Avg. [7, 21]: 156 ± 3 pmol/mg
- biotransformation by HPLC analysis of supernatant and cell lysate ([7]; 250 μmol/L, 6 and 24 h): no indication for biotransformation
- Intracellular concentration ([7]; exposure at 10 μmol/L): 0.926 ± 0.386 µM
- Intracellular concentration ([7]; exposure at 250 μmol/L): 16.1 ± 3.6 µM
- active uptake in human hepatocytes [8]: no active uptake
- dependency of uptake on drug concentration ([8]; 10 μmol/L, 250 μmol/L and 10 mmol/L): no clear dependency on drug concentration
- effect of inhibitor cocktail on distribution into hepatocytes ([8]; 20 μmol/L rifampicin, 20 μmol/L cyclosporine A, 100 μmol/L quinidine): no relevant inhibition
- time after which distribution into hepatocytes was almost complete ([8]; human suspension hepatocytes): 1 to 4 min
- uptake into human hepatocytes ([8]; suspension, 10 μmol/L, 250 μmol/L and 10 mmol/L): minor
- cell toxicity (LDH in cell culture medium) [9]: does not cause cell toxicity
- metabolism by liver microsomes [10]: poorly metabolized
- metabolism by liver microsomes [11]: poorly metabolized
- metabolism by cultured hepatocytes (human hepatocytes): poorly metabolized
- dose exhaled as [^14C]‐CO2 [12]: less than 0.1 % of the dose
- dose recovered in urine as unchanged drug ([13]; human volunteers): 77.5%
- Excretion of radioactivity in feces ([13]; human, male, 0–24 h, n = 5): ∼9.0 % dose
- Excretion of radioactivity, total ([13]; human, male, 0–24 h, n = 5): ∼87 % dose
- Excretion of radioactivity in feces ([13]; human, male, 0–144 h, n = 5): 15.5 % dose
- Excretion of radioactivity in urine ([13]; human, male, 0–144 h, n = 5): 79 % dose
- Excretion of radioactivity in feces [13, 22]: 15.5 ^d % dose
- Excretion of radioactivity in urine [13, 22]: 79.0 ^d % dose
- extent of renal excretion ([13]; human): ~ 80%
- components found in human plasma and urine [13]: parent compound was the only component found
- renal clearance compared with creatinine clearance of each subject [13]: below the creatinine clearance
